Laboratory results reported in ChEMBL document CHEMBL5360630, “Macrocyclic Peptidomimetic Plasmepsin X Inhibitors with Potent In Vitro and In Vivo Antimalarial Activity” (J Med Chem, 2023).
Activity calls are given as the source filed them. No cut-off for these calls is given here.

How the values were obtained:
[1] = Toxicity in NMRI mouse assessed as adverse effect at 50 mg/kg, po measured upto 24 hrs by UP-LCMS analysis; assay type: organism-based; conditions: in vivo
In short: (§1)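 Female NMRI mice (10–12 weeks, 29–32 g), acclimatized 1 week, given a single peroral bolus of 50 mg/kg (10 mL/kg). Toxicity signs scored on a 0–6 scale at 0–2, 5, 10, 15, 30, 60, 120, 240 min and 24 h after dosing.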

[2] = Toxicity in NMRI mouse assessed as drug tolerance at 50 mg/kg, po measured upto 24 hrs by UP-LCMS analysis; assay type: organism-based; conditions: in vivo; in short: as §1
Plasmodium falciparum [3] = assay: Antiplasmodial activity against Plasmodium falciparum infected in PfalcHy mouse assessed as reduction in blood parasitemia level administered orally; assay type: functional, organism-based; conditions: dose 40.0 mg/kg, route po
In short: (§2)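 Female NSG mice (22–28 g) engrafted with human erythrocytes by daily i.p./i.v. injection; once >40% circulating human RBCs, infected i.v. with P. falciparum Pf3D7 0087/N9. Oral gavage (10 mL/kg) from ~1.3% parasitemia (Day 1); 40 mg/kg QD, BID or TID for 4 days. Parasitemia in tail blood by flow cytometry (TER-119-PE, SYTO-16) and Giemsa smears; stage distribution examined on day 3.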

Plasmodium falciparum [4] = assay: Antiplasmodial activity against Plasmodium falciparum infected in NSG mouse model assessed as accumulation of circulating mature schizonts at 40 mg/kg, po measured after 3 days by giemsa staining based flow cytometry analysis; assay type: functional, organism-based; conditions: time 3.0 day; in short: as §2

For `CCCN1CCCCCc2cccc(c2)C[C@@H]([C@H](O)CNC(C)(C)c2cccc(OC)c2)NC(=O)c2cccc(c2)C1=O`, which Activity [1] is on record?
The Activity was “Non-Toxic”.

And the Activity [2]?
The Activity was “Non-Toxic”.

What about the Activity (Plasmodium falciparum [3]) of the same compound?
Its Activity is “Dose-Dependent Effect”.

And the Activity (Plasmodium falciparum [4])?
The Activity was “Active”.
